ARFGAP1 inh = rat ARFGAP1 inhibition; inhibition, % at 16.5 µM; 360,000 tested, 0.26% active; AID 651572; Arfgap1-stimulated ARF1 GTP hydrolysis, GDP FP detection;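 active = inhibition above a per-plate limit, mean inhibition of low control wells plus 3 SD, cut at about 25% in these data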;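 also: 0% = DMSO wells with enzyme and 100% = wells lacking Arfgap1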
Target sequence (Q62848 1-136 limits assumed): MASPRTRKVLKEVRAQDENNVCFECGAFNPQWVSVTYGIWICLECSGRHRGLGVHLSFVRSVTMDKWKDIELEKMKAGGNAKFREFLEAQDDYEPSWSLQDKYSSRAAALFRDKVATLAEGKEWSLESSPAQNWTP
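Replicates: Single well per compound | Assay system: Truncated rat Arfgap1 GAP domain | Control set: No-Arfgap1 wells (100%) versus DMSO full-reaction wells (0%) | Times: Enzyme reaction 120 min at 25 °C after 20 min preincubation | Reagent: Human ARF1(Δ1-17)-GTP substrate | Measured by: Tracer-displacement fluorescence polarization with EDTA stop, 620/688 nm | Measure: Percent inhibition of Arfgap1-stimulated GTP hydrolysis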
rCAG binder = binds r(CAG) RNA repeats. r(CAG) RNA repeat, TO-PRO-1 dye displacement fluorescence. inhibition, % at 3 µM. 370,000 tested, 1.3% active. AID 651821;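 active = inhibition above the plate cutoff, the mean of all test compounds on that plate plus 3 SD, cut at about 35% in these data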;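 also: 0% = DMSO alone and 100% = 100 µM mitoxantrone as full dye displacement; higher means more dye released from RNA so lower well fluorescence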
NadD block = inhibitors of Staphylococcus aureus NadD | purified NadD enzyme, colorimetric absorbance read-out | inhibition, % at 20 µM | 360,000 tested, 0.78% active; in the data active = inhibition above about 26%
ASAP1 inh = blocks human ASAP1-stimulated Arf1 GTP hydrolysis. Q9ULH1. GDP FP detection. inhibition, % at 16.5 µM. 360,000 tested, 0.19% active; in the data active = inhibition above about 25%;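 also: 0% = vehicle with enzyme and substrate and 100% = no enzyme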
Target sequence (Q9ULH1 325-724 limits assumed): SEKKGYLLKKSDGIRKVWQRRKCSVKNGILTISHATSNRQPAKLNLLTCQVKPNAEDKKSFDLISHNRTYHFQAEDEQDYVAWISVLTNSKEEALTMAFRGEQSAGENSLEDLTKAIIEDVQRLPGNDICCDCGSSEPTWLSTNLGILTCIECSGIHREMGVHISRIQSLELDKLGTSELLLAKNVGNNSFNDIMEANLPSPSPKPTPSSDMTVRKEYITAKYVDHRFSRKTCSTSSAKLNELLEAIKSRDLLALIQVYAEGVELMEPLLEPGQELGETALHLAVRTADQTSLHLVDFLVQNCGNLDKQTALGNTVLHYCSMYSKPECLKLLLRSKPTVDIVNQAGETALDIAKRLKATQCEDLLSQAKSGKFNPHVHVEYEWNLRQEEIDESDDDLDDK
rCAG bind conf = r(CAG) RNA repeat binding, confirmation. shares compounds with rCAG binder. 4,300 tested, 70% active. inhibition, % at 3 µM. TO-PRO-1 dye displacement fluorescence;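 active = inhibition above a per-plate cutoff, the mean inhibition of sample wells plus 3 SD, cut at about 35% in these data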;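 also: loss of TO-PRO-1 fluorescence as compound displaces dye from 1x1 AA loop RNA; 0% = DMSO only wells and 100% = 100 µM mitoxantrone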
DNA CAG counter = counter-screen for rCAG RNA binders: DNA CAG dye complex inhibitors; shares compounds with rCAG binder; d(CAG) DNA oligo TO-PRO-1 dye displacement, fluorescence; inhibition, % at 3 µM; 4,300 tested, 94% active; AID 652068;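 active = inhibition above its plate's cutoff, the mean test-well inhibition plus 3 SD, cut at about 4.8% in these data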;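 also: 0% = DNA dye mix with DMSO and 100% = 100 µM mitoxantrone; hits displace the dye from DNA and so lower well fluorescence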
DNA CAG DR = disrupts DNA CAG TO-PRO-1 complex in dose response. AID 686960. 250 tested, 20% active. IC50, µM. shares compounds with rCAG binder. DNA CAG/GTC duplex TO-PRO-1 dye displacement fluorescence; in the data active = IC50 below about 10 µM
The depositor's hits bear a star. In the library only some 2.2% were active in any assay of this set; here they are far more common.

How did O=C(O)c1cc(S(=O)(=O)N2CCN(C(c3ccccc3)c3ccccc3)CC2)ccc1Cl do in these assays?
ARFGAP1 inh: -3; rCAG binder: 55*; NadD block: 4; ASAP1 inh: -5; rCAG bind conf: 49*; DNA CAG counter: 17*

How did Cc1ccc(Cl)cc1N1CCN(C(=O)CCC(=O)O)CC1 do in these assays?
ARFGAP1 inh: 6; rCAG binder: 2; NadD block: -5; ASAP1 inh: 11

Results for Cc1ccc(Sc2ccc(/C=C3/C(=O)NN(c4ccccc4)C3=O)o2)cc1 ?
ARFGAP1 inh: -12; rCAG binder: 35*; NadD block: 12; ASAP1 inh: 3; rCAG bind conf: 81*; DNA CAG counter: 46*

Results for CCOc1ccc(NC(=O)Nc2nc(SCC)ns2)cc1 ?
ARFGAP1 inh: -2; rCAG binder: 65*; NadD block: 5; ASAP1 inh: -17; rCAG bind conf: 31; DNA CAG counter: 18*

Results for O=C(O)c1ccc(NC(=O)c2cccc(S(=O)(=O)Nc3ccc(C(=O)O)cc3)c2)cc1 ?
ARFGAP1 inh: -15; rCAG binder: -4; NadD block: -3; ASAP1 inh: -8

What do the screens show for `COC(=O)c1cn(-c2ccc3c(c2)[C@]2(CC(=O)N(C)C2c2ccccc2)C(=O)N3CC(C)C)nn1` (stereo partly drawn)?
rCAG binder: 2

Results for O=C(c1cc(Cl)cc(Cl)c1)N1CC[C@H]2[C@H](CCCN2Cc2cc(F)cc(F)c2)C1 ?
rCAG binder: -1

What do the screens show for `COCCCNC(=O)C[C@H]1C[C@@]2(C(=O)OC)C(=C[C@H](COCc3ccccc3)O[C@@H]2C)N(Cc2ccc(Cl)cc2Cl)C1=O`?
rCAG binder: 6

How did CCOC(=O)N1CCN(C(=O)C(CC)c2ccccc2)CC1 (stereo not drawn) do in these assays?
ARFGAP1 inh: -7; rCAG binder: 39*; NadD block: -3; ASAP1 inh: -14; rCAG bind conf: 6; DNA CAG counter: 1

What do the screens show for `O=C(O)Cc1ccc(C(=O)c2ccc(Cl)cc2Cl)s1`?
ARFGAP1 inh: 3; rCAG binder: 2; NadD block: -1; ASAP1 inh: -12

What do the screens show for `C=CCNC(=O)N1CCC(c2nc3ccc(Cl)cc3[nH]2)CC1`?
rCAG binder: 2

What do the screens show for `CN1C(=O)NC(c2ccccc2)C2=C1CN(c1cccc(C(F)(F)F)c1)C2=O` (stereo not drawn)?
ARFGAP1 inh: -10; rCAG binder: 49*; NadD block: -3; ASAP1 inh: -2; rCAG bind conf: 3; DNA CAG counter: 0

How did COc1cc(C2c3sc(=O)[nH]c3SC3C(=O)N(c4ccc(Br)cc4)C(=O)C32)ccc1O (stereo not drawn) do in these assays?
ARFGAP1 inh: -5; rCAG binder: 38*; NadD block: -4; ASAP1 inh: 5; rCAG bind conf: 23; DNA CAG counter: 8.2*

What do the screens show for `O=C(Nc1ccc2c(c1)OCO2)NC1CCCCN(Cc2cccc(Cl)c2)C1=O` (stereo not drawn)?
rCAG binder: 4

What do the screens show for `COc1cc(/C=N/NC(=O)C(Cc2c[nH]c3ccccc23)NC(=O)OCc2ccccc2)cc([N+](=O)[O-])c1O` (stereo not drawn)?
ARFGAP1 inh: -3; rCAG binder: 83*; NadD block: 42*; ASAP1 inh: -15; rCAG bind conf: 81*; DNA CAG counter: 47*

How did COc1ccc(Oc2ccc(/C=C/C(=O)c3ccc(O)cc3)cc2[N+](=O)[O-])cc1 do in these assays?
ARFGAP1 inh: 9; rCAG binder: 37*; NadD block: -2; ASAP1 inh: 13; rCAG bind conf: 23; DNA CAG counter: 11*

Results for COc1cc(NC(=O)C2CCCN(S(=O)(=O)c3ccc(Cl)s3)C2)cc(OC)c1 (stereo not drawn) ?
rCAG binder: 8

What do the screens show for `CC(C)(C)c1ccc(CC(=O)N2CCC2(C)C(=O)NS(=O)(=O)c2ccccc2C(F)(F)F)cc1` (stereo not drawn)?
ARFGAP1 inh: -5; rCAG binder: 58*; NadD block: 1; ASAP1 inh: 5; rCAG bind conf: 45*; DNA CAG counter: 13*

How did CCCCNC(=O)C[C@H]1C[C@@]2(C(=O)OC)C(=C[C@H](C(C)C)O[C@@H]2C2CC2)N(Cc2ccco2)C1=O do in these assays?
rCAG binder: -1

What do the screens show for `CC(=O)c1ccc(S(=O)(=O)Nc2ccc(C(=O)NCC(c3cccs3)N3CCOCC3)cc2)cc1` (stereo not drawn)?
ARFGAP1 inh: 11; rCAG binder: 5; NadD block: 8; ASAP1 inh: 8

How did O=C(O)c1cccc(CSc2nc(-c3ccccc3)cc(C(F)(F)F)n2)c1 do in these assays?
ARFGAP1 inh: -11; rCAG binder: 62*; NadD block: 4; ASAP1 inh: -10; rCAG bind conf: 48*; DNA CAG counter: 14*

How did Cc1cc(NC(=O)/C=C/c2ccco2)ccc1NC(=O)c1ccccc1 do in these assays?
ARFGAP1 inh: 11; rCAG binder: 5; NadD block: -7; ASAP1 inh: 4

Results for CCN(CC)c1ccc(C=Nn2c(C)nnc2C)cc1 ?
rCAG binder: 3

What do the screens show for `NC1=NC(=O)/C(=C\c2ccco2)S1`?
ARFGAP1 inh: -14; rCAG binder: 37*; NadD block: 2; ASAP1 inh: -14; rCAG bind conf: 15; DNA CAG counter: 5.7*

What do the screens show for `O=C(O)c1cnn(-c2nc(-c3ccc(Cl)c(Cl)c3)cs2)c1C(F)(F)F`?
ARFGAP1 inh: -11; rCAG binder: 64*; NadD block: -3; ASAP1 inh: -6; rCAG bind conf: 44*; DNA CAG counter: 9.5*

Results for CC(=O)Nc1ccc(Nc2nc3ccccc3nc2NS(=O)(=O)c2ccc(Cl)c([N+](=O)[O-])c2)cc1 ?
ARFGAP1 inh: 20; rCAG binder: 91*; NadD block: 12; ASAP1 inh: 5; rCAG bind conf: 93*; DNA CAG counter: 76*

How did O=C1/C(=C/c2ccco2)SC(=S)N1CC1CCCO1 (stereo not drawn) do in these assays?
ARFGAP1 inh: 1; rCAG binder: 46*; NadD block: 7; ASAP1 inh: -9; rCAG bind conf: 16; DNA CAG counter: 8.6*

Screening data deposited in PubChem BioAssay by several laboratories.
